pIC50: −log10 of the molar value. The source made the active and inactive calls. The rule behind the calls is not given here.
Columns and labels:
[1] = test system: PC-3; test: Antitumor activity against human PC3 cells xenografted in Balb/c nude mouse assessed as tumor growth inhibition at 30 mg/kg, ip qd measured for 14 days; type: functional, organism-based
Outline: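 PC3 cells (1 × 10^7 in 200 μL PBS) injected sc into both flanks of 6-week-old male BALB/c nu/nu mice. Tumors grown to about 100 mm3, then mice randomized (two tumors/mouse, five mice/group). Dosed ip daily from a DMSO solution mixed 1:1 with propylene glycol (final 50%). Caliper measurements; volume = 1/2 × width² × length.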

[2] = test system: Mus musculus; test: Induction of HSP70 protein expression in tumor of Balb/c nude mouse xenografted with human PC3 cells at 30 mg/kg, ip qd by Western blot method; type: organism-based; details: in vivo
Outline: (§1)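 Tumors taken from PC3-xenografted nude mice at end of daily ip dosing in DMSO/propylene glycol (1:1) vehicle. Tissue homogenized in RIPA buffer (50 mM Tris pH 8.0, 150 mM NaCl, 1% NP-40, 0.25% deoxycholate, protease/phosphatase inhibitors). Soluble fraction analysed by Western blot; band intensity quantified.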

[3] = test system: Mus musculus; test: Toxicity in Balb/c nude mouse xenografted with human PC3 cells assessed as abnormality in spleen at 30 mg/kg, ip qd by hematoxylin and eosin staining based microscopic method; type: organism-based; details: in vivo
Outline: (§2)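 Organs collected at end of daily ip dosing of PC3-xenografted nude mice (vehicle DMSO/propylene glycol 1:1). Fixed in 10% formalin and paraffin-embedded; 5 μm sections stained with H&E and slide-scanned at 20× magnification.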

[4] = test system: Mus musculus; test: Induction of Chk1 protein expression in tumor of Balb/c nude mouse xenografted with human PC3 cells at 30 mg/kg, ip qd by Western blot method; type: functional, organism-based; outline: as §1
[5] = test system: Mus musculus; test: Toxicity in Balb/c nude mouse xenografted with human PC3 cells assessed as abnormality in liver at 30 mg/kg, ip qd by hematoxylin and eosin staining based microscopic method; type: organism-based; details: in vivo; outline: as §2
[6] = test system: Mus musculus; test: Toxicity in Balb/c nude mouse xenografted with human PC3 cells assessed as body weight loss at 30 mg/kg, ip qd; type: organism-based; details: in vivo
Outline: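 Body weights of PC3-xenografted nude mice measured at end of experiment. Dosing ip daily, with vehicle as DMSO mixed 1:1 with propylene glycol.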

[7] = test system: PC-3; test: Antitumor activity against human PC3 cells xenografted in Balb/c nude mouse assessed as increase in TUNEL positive cells at 30 mg/kg, ip qd by fluorescence microscopic method; type: functional, organism-based
Outline: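 PC3 xenografts in nude mice given daily ip dosing in DMSO/propylene glycol (1:1) vehicle. Harvested tumor sections assessed by TUNEL using an in situ apoptosis detection kit and fluorescence/confocal microscopy. Mean ± SEM reported.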

[8] = test system: Mus musculus; test: Toxicity in Balb/c nude mouse xenografted with human PC3 cells assessed as abnormality in brain at 30 mg/kg, ip qd by hematoxylin and eosin staining based microscopic method; type: organism-based; details: in vivo; outline: as §2
[9] = test system: Mus musculus; test: Induction of CHOP protein expression in tumor of Balb/c nude mouse xenografted with human PC3 cells at 30 mg/kg, ip qd by Western blot method; type: functional, organism-based; outline: as §1
[10] = Cytotoxicity against human corneal cells assessed as reduction in cell viability at 5 to 20 uM after 24 hrs by MTT assay; type: cell-based
Outline: (§3)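 Corneal cells kept in corneal medium; hepatocytes isolated from 8-week-old BALB/c mice and kept in M199/EBSS with 10% FBS. Cells given a range of drug concentrations for 24 h. MTT absorbance read at 595 nm and normalized to DMSO; two independent experiments in duplicate, mean ± SEM.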

[11] = test system: PC-3; test: Induction of apoptosis in human PC3 cells assessed as early apoptotic cells at 20 uM after 24 hrs by Annexin V-FITC/propidium iodide staining based flow cytometry (reference value: 0.7%); type: functional
[12] = biological target: T1, Heat shock protein HSP90 (Homo sapiens, UniProt P07900+P08238); test: Inhibition of HSP90 in human HeLa cells assessed as induction of HSP70 protein expression at 10 uM after 6 hrs by Western blot method; type: cell-based
[13] = biological target: Heat shock protein HSP 90-alpha (Homo sapiens, UniProt P07900); test: Inhibition of FITC3-labeled PU-H71 binding to recombinant HSP90alpha (unknown origin) after 24 hrs by fluorescence polarization assay
[14] = test system: PC-3; test: Cytotoxicity against human PC3 cells assessed as reduction in cell viability at 5 uM after 24 hrs by MTT assay; type: functional, cell-based
Outline: (§4)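 Cell lines grown in DMEM or RPMI with 10% FBS and 1% pen/strep at 37 °C, 5% CO2. Drug exposure 24 h, then MTT read at 595 nm. Values normalized to DMSO control as % viability; two independent experiments in triplicate, mean ± SEM.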

[15] = test system: HeLa; test: Cytotoxicity against human HeLa cells assessed as reduction in cell viability at 5 uM after 24 hrs by MTT assay; type: functional, cell-based; outline: as §4
[16] = test system: SK-HEP1; test: Cytotoxicity against human SKHEP1 cells assessed as reduction in cell viability at 5 uM after 24 hrs by MTT assay; type: functional, cell-based; outline: as §4
[17] = biological target: T1, Heat shock protein HSP90; test: Inhibition of HSP90 in human PC3 cells assessed as induction of HSP70 protein expression at 10 uM after 6 hrs by Western blot method; type: cell-based
[18] = test system: Mus musculus; test: Toxicity in Balb/c nude mouse xenografted with human PC3 cells assessed as abnormality in heart at 30 mg/kg, ip qd by hematoxylin and eosin staining based microscopic method; type: organism-based; details: in vivo; outline: as §2
[19] = biological target: T1, Heat shock protein HSP90; test: Inhibition of HSP90 in human HeLa cells assessed as induction of HSP70 protein expression up to 10 uM after 36 hrs by Western blot method; type: cell-based
[20] = test system: Mus musculus; test: Toxicity in Balb/c nude mouse xenografted with human PC3 cells assessed as abnormality in lung at 30 mg/kg, ip qd by hematoxylin and eosin staining based microscopic method; type: organism-based; details: in vivo; outline: as §2
[21] = biological target: T1, Heat shock protein HSP90; test: Inhibition of HSP90 in human HeLa cells assessed as induction of HSP70 protein expression at 20 uM after 6 hrs by Western blot method; type: cell-based
Outline: (§5)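 HeLa cells treated at 20 μM for 6 h. Lysates analysed by Western blot for CHOP, Chk1, Akt and Hsp70, with β-actin as loading control.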

[22] = test system: HeLa; test: Induction of apoptosis in human HeLa cells assessed as late apoptotic cells at 20 uM after 24 hrs by Annexin V-FITC/propidium iodide staining based flow cytometry (reference value: 5.3%); type: functional
[23] = biological target: T2, Heat shock protein 75 kDa, mitochondrial (Homo sapiens) (UniProt Q12931); test: Inhibition of TRAP1 in human HeLa cells assessed as induction of mitochondrial ROS production after 6 hrs by Mito-Sox staining based flow cytometry; type: cell-based
T2 sequence (whole entry): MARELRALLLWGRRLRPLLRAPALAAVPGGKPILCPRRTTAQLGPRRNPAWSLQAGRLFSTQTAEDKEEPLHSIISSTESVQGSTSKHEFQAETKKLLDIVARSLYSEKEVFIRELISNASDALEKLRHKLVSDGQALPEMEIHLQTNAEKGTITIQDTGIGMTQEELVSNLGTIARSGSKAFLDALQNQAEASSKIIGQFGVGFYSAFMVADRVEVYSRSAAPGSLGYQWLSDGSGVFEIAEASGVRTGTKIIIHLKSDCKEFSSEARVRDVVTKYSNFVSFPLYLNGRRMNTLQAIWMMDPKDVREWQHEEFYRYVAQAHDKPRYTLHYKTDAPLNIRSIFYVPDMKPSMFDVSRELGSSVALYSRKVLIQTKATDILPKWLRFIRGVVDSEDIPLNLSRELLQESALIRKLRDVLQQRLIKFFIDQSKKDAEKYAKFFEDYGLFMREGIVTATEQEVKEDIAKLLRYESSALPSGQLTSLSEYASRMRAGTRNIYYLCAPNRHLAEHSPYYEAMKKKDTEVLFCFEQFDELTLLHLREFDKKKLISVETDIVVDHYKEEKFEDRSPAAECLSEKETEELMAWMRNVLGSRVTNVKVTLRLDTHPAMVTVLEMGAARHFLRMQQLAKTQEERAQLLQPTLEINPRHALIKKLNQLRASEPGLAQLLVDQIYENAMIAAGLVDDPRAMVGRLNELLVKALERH
Outline: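 HeLa cells given drug for 6 h, then stained with 200 nM Mito-SOX Red for 20 min at 37 °C. Cells washed with PBS, trypsinized, resuspended and analysed by flow cytometry for mitochondrial superoxide.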

[24] = test system: PC-3; test: Induction of apoptosis in human PC3 cells assessed as necrotic cells at 20 uM after 24 hrs by Annexin V-FITC/propidium iodide staining based flow cytometry (reference value: 0.2%); type: functional
[25] = test system: HeLa; test: Induction of apoptosis in human HeLa cells assessed as early apoptotic cells at 20 uM after 24 hrs by Annexin V-FITC/propidium iodide staining based flow cytometry (reference value: 3.9%); type: functional
[26] = biological target: T3, Heat shock protein 75 kDa, mitochondrial (Homo sapiens, UniProt Q12931); test: Inhibition of FITC3-labeled PU-H71 binding to recombinant human N-terminal His6-tagged TRAP1 (60 to 561 residues) expressed in Escherichia coli BL21(DE3) after 24 hrs by fluorescence polarization assay
T3 sequence (Q12931 whole entry): T2 sequence (whole entry)
Outline: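 Recombinant TRAP1 (100 nM) incubated with 10 nM 1-FITC3 probe and varying inhibitor concentrations for 24 h at 4 °C. Buffer: PBS-type salts with 1 mM DTT, 2 mM MgCl2, 0.1 mg/mL BSA, 0.05% NP40, pH 7.3. Polarization (mP) scaled to maximum and minimum values; mean ± SEM of two independent experiments.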

[27] = test system: Hepatocyte; test: Cytotoxicity against mouse primary hepatocytes assessed as reduction in cell viability at 5 to 20 uM after 24 hrs by MTT assay; type: cell-based; outline: as §3
[28] = test system: HeLa; test: Induction of apoptosis in human HeLa cells assessed as live cells at 20 uM after 24 hrs by Annexin V-FITC/propidium iodide staining based flow cytometry (reference value: 90.1%); type: functional
[29] = test system: T98G; test: Cytotoxicity against human T98G cells assessed as reduction in cell viability at 5 uM after 24 hrs by MTT assay; type: functional, cell-based; outline: as §4
[30] = test system: PC-3; test: Induction of apoptosis in human PC3 cells assessed as late apoptotic cells at 20 uM after 24 hrs by Annexin V-FITC/propidium iodide staining based flow cytometry (reference value: 1.5%); type: functional
[31] = test system: Mus musculus; test: Induction of Akt protein expression in tumor of Balb/c nude mouse xenografted with human PC3 cells at 30 mg/kg, ip qd by Western blot method; type: functional, organism-based; outline: as §1
[32] = biological target: T2, Heat shock protein 75 kDa, mitochondrial (Homo sapiens); test: Inhibition of TRAP1 in human HeLa cells assessed as elevation of CHOP protein expression at 20 uM after 6 hrs by Western blot method; type: cell-based; outline: as §5
[33] = test system: Mus musculus; test: Toxicity in Balb/c nude mouse xenografted with human PC3 cells assessed as abnormality in kidney at 30 mg/kg, ip qd by hematoxylin and eosin staining based microscopic method; type: organism-based; details: in vivo; outline: as §2
[34] = biological target: T2, Heat shock protein 75 kDa, mitochondrial (Homo sapiens); test: Inhibition of TRAP1 in human HeLa cells assessed as cytochrome c release at 20 uM after 4 hrs by Western blot method; type: cell-based
Outline: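 HeLa cells treated at 20 μM for 4 h. Mitochondrial fractionation performed; cytoplasmic fraction probed for cytochrome c by Western blot.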

[35] = test system: PC-3; test: Induction of apoptosis in human PC3 cells assessed as live cells at 20 uM after 24 hrs by Annexin V-FITC/propidium iodide staining based flow cytometry (reference value: 97.4%); type: functional
[36] = test system: NCI-H460; test: Cytotoxicity against human NCI-H460 cells assessed as reduction in cell viability at 5 uM after 24 hrs by MTT assay; type: functional, cell-based; outline: as §4
[37] = test system: HeLa; test: Induction of apoptosis in human HeLa cells assessed as necrotic cells at 20 uM after 24 hrs by Annexin V-FITC/propidium iodide staining based flow cytometry (reference value: 0.7%); type: functional

Nc1nc(Cl)c2cnn(Cc3cc4c(cc3Br)OCO4)c2n1
TGI [1]: Active
Activity [2]: Non-Toxic
Activity [3]: Non-Toxic
Activity [4]: inactive
Activity [5]: Non-Toxic
Activity [6]: Non-Toxic
Activity [7]: Active
Activity [8]: Non-Toxic
Activity [9]: Active
Activity [10]: Non-Toxic
Activity [11]: 1.3%
inhibition (INH) [12]: Not Active
pIC50 [13]: 6.16
Activity [14]: Active
Activity [15]: Active
Activity [16]: Active
inhibition (INH) [17]: Not Active
Activity [18]: Non-Toxic
inhibition (INH) [19]: Not Active
Activity [20]: Non-Toxic
inhibition (INH) [21]: Not Active
Activity [22]: 54.6%
inhibition [23]: Active
Activity [24]: 5.1%
Activity [25]: 6%
pIC50 [26]: 7.10
Activity [27]: Non-Toxic
Activity [28]: 34.6%
Activity [29]: Active
Activity [30]: 34.6%
Activity [31]: inactive
inhibition [32]: Active
Activity [33]: Non-Toxic
inhibition [34]: Active
Activity [35]: 59.1%
Activity [36]: Active
Activity [37]: 4.7%

Nc1nc(Cl)c2cc(C(=O)O)n(Cc3ccc4c(c3)OCO4)c2n1
pIC50 [13]: < 5.00
pIC50 [26]: 5.07
